Experimental data: ChEMBL document CHEMBL3745705, “Discovery of Oral VEGFR-2 Inhibitors with Prolonged Ocular Retention That Are Efficacious in Models of Wet Age-Related Macular Degeneration” (J Med Chem, 2015)
In brackets after ≈: the same amount, converted by molar mass.

Key:
[1] = target: Voltage-gated inwardly rectifying potassium channel KCNH2 (Homo sapiens, UniProt Q12809); assay: Inhibition of human ERG channel by automated Q-patch assay
Mus musculus [2] = species on record: Mus musculus; assay: animal or person; conditions: C57BL/6, po, read-out: INH
[3] = Half life in Brown Norway rat at 3 mg/kg, po or 1 mg/kg, iv by LC-MS/MS analysis; type: ADME, organism-based; conditions: in vivo
[4] = Aqueous solubility of the compound at pH 6.8; conditions: aqueous medium
[5] = Dose normalized Cmax in Brown Norway rat posteior eye cup at 2 mg/kg, po; type: ADME, organism-based; conditions: in vivo
Procedure, shortened: (§1)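 Single oral dose to three-month-old Brown Norway rats as a suspension in 0.5% MC/0.1% tween 80, WFI. Retina, posterior eye cup (RPE/choroid/sclera) and plasma collected from 2 rats per time point up to 144 h. Tissues homogenized, plasma proteins precipitated, drug quantified by LC-MS/MS.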

Plasma [6] = assay: Dose normalized plasma concentration in Brown Norway rat plasma at 2 mg/kg, po measured at 24 hrs by LC-MS/MS analysis; type: ADME, organism-based; conditions: in vivo; procedure, shortened: as §1
Rattus norvegicus [7] = assay: Antiangiogenic activity in po dosed Brown Norway rat laser-induced choroidal neovascularization model assessed as inhibition of neovascular lesion formation administered qd for 14 days by microscopic analysis; type: functional; conditions: 336 h
Procedure, shortened: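 Male Brown Norway rats, about 12 weeks old, dosed by oral gavage starting about 1 h before laser. Lesions were made under ketamine/xylazine i.p. (40–80 / 5–10 mg/kg) with 532 nm laser pulses (30 ms, 190 mW, 200 µm spot), about 4 lesions per eye and 10 rats per group. Vessels were labelled with i.v. 2,000 kD FITC dextran, eyes fixed in 4% paraformaldehyde, and CNV area measured blinded.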

[8] = Dose normalized drug uptake in Brown Norway rat retina at 2 mg/kg, po by LC-MS/MS analysis; type: ADME, organism-based; conditions: in vivo; procedure, shortened: as §1
[9] = Dose normalized AUC (0 to 24 hrs) in Brown Norway rat posteior eye cup at 2 mg/kg, po; type: ADME, organism-based; conditions: in vivo
[10] = Dose normalized Cmax in Brown Norway rat retina at 2 mg/kg, po; type: ADME, organism-based; conditions: in vivo; procedure, shortened: as §1
Plasma [11] = assay: Dose normalized AUC (0 to 24 hrs) in Brown Norway rat plasma at 2 mg/kg, po; type: ADME, organism-based; conditions: in vivo
Mus musculus [12] = assay: Antiangiogenic activity in po dosed C57BL/6 mouse laser-induced choroidal neovascularization assessed as inhibition of neovascular lesion formation administered qd for 6 days measured on day 7 by microscopic analysis; type: functional; conditions: C57BL/6, po
[13] = Dose normalized AUC (0 to 24 hrs) in Brown Norway rat retina at 2 mg/kg, po; type: ADME, organism-based; conditions: in vivo
Rattus norvegicus [14] = assay: Oral bioavailability in Brown Norway rat at 3 mg/kg by LC-MS/MS analysis; type: ADME, organism-based; conditions: in vivo
[15] = Volume of distribution at steady state in Brown Norway rat at 3 mg/kg, po or 1 mg/kg, iv by LC-MS/MS analysis; type: ADME, organism-based; conditions: in vivo, read-out: Vdss
Rattus norvegicus [16] = assay: AUC (0 to 8 hrs) in Brown Norway rat at 3 mg/kg, po by LC-MS/MS analysis; type: ADME, organism-based; set-up: dose 3 mg/kg, time < 8 hr, route oral; conditions: in vivo
Plasma [17] = assay: Dose normalized Cmax in Brown Norway rat plasma at 2 mg/kg, po; type: ADME, organism-based; conditions: in vivo; procedure, shortened: as §1
[18] = Drug uptake in Brown Norway rat posteior eye cup at 2 mg/kg, po; type: ADME, organism-based; conditions: in vivo; procedure, shortened: as §1
[19] = Cmax in Brown Norway rat at 3 mg/kg, po or 1 mg/kg, iv by LC-MS/MS analysis; type: ADME, organism-based; conditions: in vivo
[20] = Dose normalized AUC (0 to 24 hrs) in Brown Norway rat retina at 6 mg/kg, po; type: ADME, organism-based; conditions: in vivo
Plasma [21] = assay: Dose normalized Cmax in Brown Norway rat plasma at 6 mg/kg, po; type: ADME, organism-based; conditions: in vivo
[22] = Dose normalized drug uptake in Brown Norway rat retina at 6 mg/kg, po by LC-MS/MS analysis; type: ADME, organism-based; conditions: in vivo
[23] = Half life in Brown Norway rat at 10 mg/kg, po or 1 mg/kg, iv by LC-MS/MS analysis; type: ADME, organism-based; conditions: in vivo
Procedure, shortened: (§2)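 Brown Norway rats dosed i.v. at 1 mg/kg (n = 2; NMP/PG/cremophorEL/PBS or NMP/PEG 300/WFI vehicle) or p.o. at 3 or 10 mg/kg (n = 3; 0.5% MC/0.1% tween 80, WFI). Clearance, Vdss, t1/2, Cmax, AUC 0-8h and oral bioavailability calculated from plasma levels.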

[24] = Dose normalized AUC (0 to 24 hrs) in Brown Norway rat posteior eye cup at 6 mg/kg, po; type: ADME, organism-based; conditions: in vivo
Plasma [25] = assay: Dose normalized plasma concentration in Brown Norway rat plasma at 6 mg/kg, po measured at 24 hrs by LC-MS/MS analysis; type: ADME, organism-based; conditions: in vivo
[26] = Dose normalized Cmax in Brown Norway rat retina at 6 mg/kg, po; type: ADME, organism-based; conditions: in vivo
Rattus norvegicus [27] = assay: AUC (0 to 8 hrs) in Brown Norway rat at 10 mg/kg, po by LC-MS/MS analysis; type: ADME, organism-based; set-up: dose 10 mg/kg, time < 8 hr, route oral; conditions: in vivo
[28] = Volume of distribution at steady state in Brown Norway rat at 10 mg/kg, po or 1 mg/kg, iv by LC-MS/MS analysis; type: ADME, organism-based; conditions: in vivo, read-out: Vdss; procedure, shortened: as §2
[29] = Cmax in Brown Norway rat at 10 mg/kg, po or 1 mg/kg, iv by LC-MS/MS analysis; type: ADME, organism-based; conditions: in vivo; procedure, shortened: as §2
[30] = Dose normalized drug uptake in Brown Norway rat posteior eye cup at 6 mg/kg, po; type: ADME, organism-based; conditions: in vivo
[31] = Dose normalized Cmax in Brown Norway rat posteior eye cup at 6 mg/kg, po; type: ADME, organism-based; conditions: in vivo
Rattus norvegicus [32] = assay: Oral bioavailability in Brown Norway rat at 10 mg/kg by LC-MS/MS analysis; type: ADME, organism-based; conditions: in vivo; procedure, shortened: as §2
Plasma [33] = assay: Dose normalized AUC (0 to 24 hrs) in Brown Norway rat plasma at 6 mg/kg, po; type: ADME, organism-based; conditions: in vivo
[34] = target: Mast/stem cell growth factor receptor Kit (Homo sapiens, UniProt P10721); assay: Inhibition of c-Kit (unknown origin)
Procedure, shortened: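 Selectivity measured in a 62-kinase panel, with results reported as IC50 (µM).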

[35] = Plasma concentration in mouse model of laser-induced choroidal neovascularization at 100 mg/kg, po bid for 7 days measured 16 hrs post last dose; type: ADME, organism-based
Mus musculus [36] = assay: Antiangiogenic activity in mouse model of laser-induced choroidal neovascularization assessed as inhibition of neovascular lesion formation at 100 mg/kg, po bid for 7 days; type: functional; conditions: 168 h

Mast/stem cell growth factor receptor Kit, sequence (P10721 whole entry): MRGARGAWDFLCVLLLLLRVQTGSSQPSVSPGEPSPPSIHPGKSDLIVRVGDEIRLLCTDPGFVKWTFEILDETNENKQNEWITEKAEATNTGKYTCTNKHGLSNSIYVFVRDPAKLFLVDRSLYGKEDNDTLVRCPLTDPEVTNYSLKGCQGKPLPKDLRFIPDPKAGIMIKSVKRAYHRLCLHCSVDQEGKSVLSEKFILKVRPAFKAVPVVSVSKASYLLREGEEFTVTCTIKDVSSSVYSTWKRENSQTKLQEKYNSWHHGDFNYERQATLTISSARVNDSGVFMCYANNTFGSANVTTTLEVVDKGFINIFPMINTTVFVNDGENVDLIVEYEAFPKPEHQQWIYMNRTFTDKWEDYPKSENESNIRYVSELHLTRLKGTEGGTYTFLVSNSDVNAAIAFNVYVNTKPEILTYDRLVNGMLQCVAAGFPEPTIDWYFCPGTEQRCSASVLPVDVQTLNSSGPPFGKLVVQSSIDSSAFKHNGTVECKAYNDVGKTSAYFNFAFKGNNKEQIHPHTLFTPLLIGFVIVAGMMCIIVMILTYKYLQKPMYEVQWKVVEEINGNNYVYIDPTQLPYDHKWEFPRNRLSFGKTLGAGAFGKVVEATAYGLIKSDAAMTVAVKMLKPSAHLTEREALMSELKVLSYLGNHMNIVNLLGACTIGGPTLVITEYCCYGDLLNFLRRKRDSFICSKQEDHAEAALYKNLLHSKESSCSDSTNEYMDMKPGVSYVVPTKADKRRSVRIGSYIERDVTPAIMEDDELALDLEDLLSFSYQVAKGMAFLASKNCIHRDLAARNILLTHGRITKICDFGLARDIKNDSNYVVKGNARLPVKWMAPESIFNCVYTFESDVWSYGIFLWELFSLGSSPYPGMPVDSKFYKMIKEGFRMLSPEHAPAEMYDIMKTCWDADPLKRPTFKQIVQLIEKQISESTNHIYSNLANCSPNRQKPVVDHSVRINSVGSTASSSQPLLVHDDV
Voltage-gated inwardly rectifying potassium channel KCNH2, sequence (Q12809 whole entry): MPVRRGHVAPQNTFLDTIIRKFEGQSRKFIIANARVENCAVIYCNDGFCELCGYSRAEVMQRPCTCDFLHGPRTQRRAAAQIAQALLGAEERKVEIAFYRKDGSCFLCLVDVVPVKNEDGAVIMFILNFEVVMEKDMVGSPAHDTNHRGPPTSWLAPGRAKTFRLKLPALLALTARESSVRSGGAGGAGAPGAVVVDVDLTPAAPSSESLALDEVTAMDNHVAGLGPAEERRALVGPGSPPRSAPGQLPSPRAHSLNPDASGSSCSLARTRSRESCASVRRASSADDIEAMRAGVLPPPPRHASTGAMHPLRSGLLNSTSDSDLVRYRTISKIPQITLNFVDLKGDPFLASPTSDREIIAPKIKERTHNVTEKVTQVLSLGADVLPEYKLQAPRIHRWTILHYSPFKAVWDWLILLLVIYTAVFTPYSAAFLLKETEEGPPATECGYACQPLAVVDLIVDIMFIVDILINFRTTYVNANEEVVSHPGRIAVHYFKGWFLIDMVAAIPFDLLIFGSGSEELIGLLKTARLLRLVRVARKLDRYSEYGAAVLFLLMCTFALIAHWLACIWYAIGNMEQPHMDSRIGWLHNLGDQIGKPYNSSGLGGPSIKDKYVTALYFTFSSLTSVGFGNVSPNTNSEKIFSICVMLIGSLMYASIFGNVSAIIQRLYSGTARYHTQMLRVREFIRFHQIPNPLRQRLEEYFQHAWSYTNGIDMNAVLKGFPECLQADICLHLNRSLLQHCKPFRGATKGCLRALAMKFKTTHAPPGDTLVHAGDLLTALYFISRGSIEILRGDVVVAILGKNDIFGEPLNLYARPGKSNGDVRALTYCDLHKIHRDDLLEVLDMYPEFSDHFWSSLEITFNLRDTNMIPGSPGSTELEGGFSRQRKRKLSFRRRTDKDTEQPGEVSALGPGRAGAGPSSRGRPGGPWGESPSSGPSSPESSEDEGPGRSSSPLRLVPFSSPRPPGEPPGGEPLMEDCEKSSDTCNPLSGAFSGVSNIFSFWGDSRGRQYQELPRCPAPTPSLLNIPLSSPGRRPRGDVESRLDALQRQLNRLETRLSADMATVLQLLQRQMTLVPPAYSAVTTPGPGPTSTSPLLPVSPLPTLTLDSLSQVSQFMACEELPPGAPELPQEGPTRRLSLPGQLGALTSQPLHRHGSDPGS

SMILES	inhibition in vivo at 10 mg/kg (Mus musculus [2]) [%]	half-life [3] [h]	solubility [4] [µM]	ED50 (Rattus norvegicus [7]) [mg/kg]	ED90 (Rattus norvegicus [7]) [mg/kg]	ED50 (Mus musculus [12]) [mg/kg]	ED90 (Mus musculus [12]) [mg/kg]	F (Rattus norvegicus [14]) [%]	Vd [15] [L/kg]	AUC (Rattus norvegicus [16]) [µM·h]	Cmax [19] [µM]	AUC/dose [20] [nM·h/mg/kg]	Cmax/dose (Plasma [21]) [nM/mg/kg]	Druguptake/dose [22] [nM/mg/kg]	AUC/dose [24] [nM·h/mg/kg]	Cp/dose (Plasma [25]) [nM/mg/kg]	Cmax/dose [26] [nM/mg/kg]	Druguptake/dose [30] [nM/mg/kg]	Cmax/dose [31] [nM/mg/kg]	AUC/dose (Plasma [33]) [nM·h/mg/kg]	also measured
O=C(Nc1cc(C2CC2)on1)n1ccc2cc(Oc3ncnc4c3CNC4)ccc21	98	1.2	110 (≈ 44.3 µg/mL)	0.7	2.7	1.8	4.8	100	0.5	29.4	11	–	–	–	–	–	–	–	–	–	IC50 [1]: > 30000 nM; Cmax/dose [5]: 5293 nM/mg/kg; Cp/dose (Plasma [6]): 6 nM/mg/kg; Druguptake/dose [8]: 65 nM/mg/kg; AUC/dose [9]: 92954 nM·h/mg/kg; Cmax/dose [10]: 337 nM/mg/kg; AUC/dose (Plasma [11]): 15014 nM·h/mg/kg; AUC/dose [13]: 2692 nM·h/mg/kg; Cmax/dose (Plasma [17]): 3225 nM/mg/kg; Druguptake/dose [18]: 3344 nM/mg/kg
CC1(c2cc(NC(=O)n3ccc4cc(Oc5ncnc6c5CCNC6)ccc43)n[nH]2)CC1	64	–	252 (≈ 108 µg/mL)	2.7	13.6	7.8	25.3	–	–	–	–	310	33	13	2386	0.7	15	102	110	166	half-life [23]: 2.7 h; AUC (Rattus norvegicus [27]): 1.12 µM·h; Vd [28]: 22 L/kg; Cmax [29]: 0.505 µM; F (Rattus norvegicus [32]): 51%
C[C@H]1Cc2c(ncnc2Oc2ccc3c(ccn3C(=O)Nc3cc(C4(C)CC4)n[nH]3)c2)CN1	67	2.3	–	2.9	14.6	3.4	19.6	81	5.6	2.49	0.514	3215	68	122	22266	1.6	170	1067	1067	598	IC50 [34]: 600 nM
Cc1ccc(Nc2nccc(N(C)c3ccc4c(C)n(C)nc4c3)n2)cc1S(N)(=O)=O [PAZOPANIB]	–	–	–	–	–	–	–	–	–	–	–	–	–	–	–	–	–	–	–	–	concentration at 16 h [35]: 13 µM; inhibition in vivo at 100 mg/kg (Mus musculus [36]): 93%
